Screens from PubChem BioAssay.
Rows were chosen to be rich in hits. Some 12% of all compounds tested hit in one or more screens of this group.
MT stabilizer: microtubule stabilization, imaging screen | HeLa tubulin immunostaining HCS, 24 h; share of cells brighter than vehicle mean+2SD | % tubulin-high responders, % at 10 µM | 200,000 compounds, 0.83% hits | AID 2205;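 active = plate Z-score above 3 for both tubulin-high and condensed-nucleus cell shares, with cell loss under 80%, at 10 µM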;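 note: anti alpha tubulin signal scored within the nucleus-defined area of each cell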
Autophagy HCS: alters autophagy in cells; MEF GFP-LC3 puncta imaging; test concentration mostly 10 µM; calls only at 10 µM (by protocol); 190,000 compounds, 0.98% hits;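 active = percentage of spot-positive cells more than 3 SD above its plate mean, without a fluorescence outlier flag or 80% toxicity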
Lmaj promast: Leishmania major promastigote growth inhibition; inhibition, % at 10 µM; Leishmania major promastigotes, resazurin fluorescence viability; 200,000 compounds, 9% hits; in the data active = inhibition above about 50%;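 note: promastigotes grown with compound for 44 hours at 28 °C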
Dynein transport: blocks dynein driven cargo transport along microtubules; 220,000 compounds, 0.47% hits; z-score, hits read low; 3617.4 mouse cells, GR-EGFP nuclear translocation imaging; test concentration mostly 20 µM; stimulated with dexamethasone, 1 µM; active compounds read low; AID 1381;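 active = plate z-score of nuclear minus cytoplasmic receptor signal below a set negative limit, without overly bright fluorescence or cell loss, cut at about -3.5 in these data, passing the limit was not always enough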;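 note: z-score of nuclear minus cytoplasmic ring GR-EGFP intensity difference per well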
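Buffer or medium – tet-free medium with charcoal-stripped serum · Signal – automated 10x imaging of fixed Hoechst-stained cells · Also added – dexamethasone agonist, 1.0 µM final, for 30 min · Incubation – induction 48 h, compound 1 h, agonist 30 min · Read-out – GR-EGFP nuclear translocation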
CHOP inhibitor: CHOP inhibition in unfolded protein response. CHO-K1 CHOP-promoter luciferase, tunicamycin-induced, 15-18 h. inhibition, % at 10 µM. 220,000 compounds, 3.8% hits;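 active = compounds that reduced the stress-induced luciferase reporter signal by more than about 70% of percent inhibition, limit read from the data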
b-catenin transl: alters nuclear translocation of beta-catenin in HeLa cells; immunofluorescence imaging; nuclear translocation activity, % at 5 µM; 190,000 compounds, 0.3% hits; AID 1665;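 active = nuclear translocation activity above 50% at 5 µM, with a well cell count of 50 or more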;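 note: per-cell ratio of nuclear to cytoplasmic median beta-catenin stain intensity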
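System: Human HeLa cells, endogenous beta-catenin | Compound dosing: 5 µM primary, 0.02–20 µM confirmation | Timing: 24 h compound exposure at 37°C, 5% CO2 | Measured by: Fluorescence imaging of beta-catenin antibody stain plus DAPI | Read-out basis: % activation of per-cell nuclear versus cytoplasmic median beta-catenin signal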
Hits are given with their value.

What do the screens show for `COc1ccc(-n2cc(CNCCc3ncc(C)[nH]3)c(-c3ccccc3Cl)n2)cc1`?
MT stabilizer: inactive; Autophagy HCS: inactive; Lmaj promast: 100; Dynein transport: inactive; CHOP inhibitor: inactive; b-catenin transl: inactive

Results for Cc1cc(C)cc(NC(=O)Cn2c(SCc3cc(C)ccc3C)nc3ccncc32)c1 ?
MT stabilizer: inactive; Autophagy HCS: inactive; Lmaj promast: inactive; Dynein transport: inactive; CHOP inhibitor: inactive; b-catenin transl: inactive

How did CN(C)NC1CCS(=O)(=O)C1 (stereo not given) do in these assays?
MT stabilizer: inactive; Autophagy HCS: inactive; Lmaj promast: inactive; Dynein transport: inactive; CHOP inhibitor: inactive; b-catenin transl: inactive

How did COc1ccc(CN2CC(=O)N(c3ccc(C)cc3)C2=S)cc1OC do in these assays?
MT stabilizer: inactive; Autophagy HCS: inactive; Lmaj promast: inactive; Dynein transport: inactive; CHOP inhibitor: inactive; b-catenin transl: inactive

What do the screens show for `COc1ccc(-n2cc(CNCCc3cnc[nH]3)c(-c3cccc(F)c3)n2)cc1`?
MT stabilizer: inactive; Autophagy HCS: inactive; Lmaj promast: 100.3; Dynein transport: inactive; CHOP inhibitor: inactive; b-catenin transl: inactive

How did COc1nc(Nc2ccc(C(C)C)cc2)nc(OC)n1 do in these assays?
MT stabilizer: inactive; Autophagy HCS: inactive; Lmaj promast: 86; Dynein transport: inactive; CHOP inhibitor: inactive

What do the screens show for `CC(C)(Oc1ccc(Cl)cc1)C(=O)N1CCC(C(N)=O)CC1`?
MT stabilizer: inactive; Autophagy HCS: inactive; Lmaj promast: inactive; Dynein transport: inactive; CHOP inhibitor: inactive; b-catenin transl: inactive

What do the screens show for `Cc1cc(Oc2ccc(C#N)cc2)nc(NCc2ccccc2)n1`?
MT stabilizer: inactive; Autophagy HCS: inactive; Lmaj promast: inactive; Dynein transport: inactive; CHOP inhibitor: 77; b-catenin transl: inactive

How did COc1cc(S(=O)(=O)N2CCN(Cc3ccccc3)CC2)ccc1Br do in these assays?
MT stabilizer: inactive; Autophagy HCS: inactive; Lmaj promast: inactive; Dynein transport: inactive; CHOP inhibitor: 78.3; b-catenin transl: inactive

What do the screens show for `O=C(NCc1ccc2c(c1)OCO2)c1ccc(CS(=O)(=O)c2ccc(Br)cc2)o1`?
MT stabilizer: inactive; Autophagy HCS: inactive; Lmaj promast: inactive; Dynein transport: inactive; CHOP inhibitor: 74

Results for O=S(=O)(Nc1cc(C(F)(F)F)ccc1N1CCOCC1)c1ccc2ccccc2c1 ?
MT stabilizer: inactive; Autophagy HCS: inactive; Lmaj promast: inactive; Dynein transport: inactive; CHOP inhibitor: inactive; b-catenin transl: inactive

Results for Cc1c(C(=O)Nc2ccc(F)c(F)c2)oc2ccc(S(=O)(=O)N3CCCCC3)cc12 ?
MT stabilizer: inactive; Autophagy HCS: inactive; Lmaj promast: inactive; Dynein transport: inactive; CHOP inhibitor: 75; b-catenin transl: inactive

What do the screens show for `Cc1cccc(C)c1NC(=O)c1sccc1SCc1cccc(C(F)(F)F)c1`?
MT stabilizer: inactive; Autophagy HCS: inactive; Lmaj promast: inactive; Dynein transport: inactive; CHOP inhibitor: 82.0

How did O=C(NN(c1ccccc1)c1ccccc1)c1ccc([N+](=O)[O-])o1 do in these assays?
MT stabilizer: inactive; Autophagy HCS: inactive; Lmaj promast: 85; Dynein transport: inactive; CHOP inhibitor: inactive; b-catenin transl: inactive

What do the screens show for `Cc1cc(=O)oc2cc(OCC(=O)OCC(=O)NCCc3ccccc3)ccc12`?
MT stabilizer: inactive; Autophagy HCS: inactive; Lmaj promast: inactive; Dynein transport: inactive; CHOP inhibitor: inactive; b-catenin transl: inactive

What do the screens show for `CN(C)C/C=C/C(O)(c1ccccc1)c1ccccc1`?
Dynein transport: inactive; CHOP inhibitor: inactive; b-catenin transl: inactive

Results for COc1ccc(N2C(=O)C(CC(=O)Nc3ccccc3)N(Cc3ccccn3)C2=S)cc1 (stereo not given) ?
MT stabilizer: inactive; Autophagy HCS: inactive; Lmaj promast: inactive; Dynein transport: inactive; CHOP inhibitor: inactive

How did COc1ccc2nc(NC(=O)c3ccc4ncsc4c3)sc2c1 do in these assays?
MT stabilizer: inactive; Autophagy HCS: inactive; Lmaj promast: inactive; Dynein transport: inactive; CHOP inhibitor: 91; b-catenin transl: inactive

How did CCNC(=O)c1cc(Cl)ccc1OC do in these assays?
MT stabilizer: inactive; Autophagy HCS: inactive; Lmaj promast: 56; Dynein transport: inactive; CHOP inhibitor: inactive

How did COc1ccc(N=Cc2c(O)n(-c3cccc(C)n3)c(=O)c3ccccc23)cc1 do in these assays?
MT stabilizer: inactive; Autophagy HCS: inactive; Lmaj promast: inactive; Dynein transport: inactive; CHOP inhibitor: inactive; b-catenin transl: inactive

How did Cc1ccccc1SCCNC(=O)CCc1ccccc1 do in these assays?
MT stabilizer: inactive; Autophagy HCS: inactive; Lmaj promast: inactive; Dynein transport: inactive; CHOP inhibitor: inactive; b-catenin transl: inactive

Results for Cc1cc(NC(=O)c2cc(C(C)C)on2)nn1Cc1ccc(Cl)cc1 ?
MT stabilizer: inactive; Autophagy HCS: inactive; Lmaj promast: 70.9; Dynein transport: inactive; CHOP inhibitor: inactive; b-catenin transl: inactive

What do the screens show for `Cc1ccc(Cl)cc1N1CCN(C(=O)Cc2cn(C)c3ccccc23)CC1`?
MT stabilizer: inactive; Autophagy HCS: inactive; Lmaj promast: inactive; Dynein transport: inactive; CHOP inhibitor: inactive

Results for CCN1CCN(c2ncc3c(n2)CC(c2cc(OC)c(OC)c(OC)c2)CC3=O)CC1 (stereo not given) ?
MT stabilizer: 32.5; Autophagy HCS: inactive; Lmaj promast: 99.8; Dynein transport: inactive; b-catenin transl: 140.9

Results for CCN(CC)C(=O)CSc1nnc(-c2ccccc2)c(-c2ccccc2)n1 ?
MT stabilizer: inactive; Autophagy HCS: inactive; Lmaj promast: inactive; Dynein transport: inactive; CHOP inhibitor: inactive; b-catenin transl: inactive

How did O=C(Oc1cccc2c(O)cccc12)c1ccccc1 do in these assays?
MT stabilizer: inactive; Autophagy HCS: inactive; Lmaj promast: inactive; Dynein transport: inactive; CHOP inhibitor: 106; b-catenin transl: inactive

What do the screens show for `O=C1Cc2ccccc2Sc2c(OCCN3CCCCC3)cccc21`?
MT stabilizer: inactive; Autophagy HCS: inactive; Lmaj promast: 100; Dynein transport: inactive; CHOP inhibitor: inactive; b-catenin transl: inactive

Results for COc1cc(-c2noc(CCCC(=O)Nc3ccc(C(N)=O)cc3)n2)cc(OC)c1OC ?
Dynein transport: inactive; CHOP inhibitor: inactive; b-catenin transl: inactive

How did COc1ccccc1NS(=O)(=O)c1cc(NC(=O)CCNC(C)=O)ccc1C do in these assays?
MT stabilizer: inactive; Autophagy HCS: inactive; Lmaj promast: inactive; Dynein transport: inactive; CHOP inhibitor: inactive; b-catenin transl: inactive

How did COc1ccc2c(c1)Cc1sc(NC(=O)c3ccccc3)nc1-2 do in these assays?
MT stabilizer: inactive; Autophagy HCS: inactive; Lmaj promast: inactive; Dynein transport: inactive; CHOP inhibitor: 84; b-catenin transl: inactive
